We go through 14 molecules from ChEMBL document CHEMBL2412985, “Peroxisome proliferator-activated receptor delta antagonists inhibit hepatitis C virus RNA replication” (Bioorg Med Chem Lett, 2013).

One data set concerns Hepatitis C virus. Put plainly: Antiviral activity against HCV infected in […] OR6 cells assessed as inhibition of viral RNA replication after 72 hrs by luciferase reporter gene assay. Type of data set: functional. The settings on record: for EC50: OR6, 72 h, read-out: ED50 (the source's name). In outline:
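OR6 cells carry genome-length HCV RNA with a Renilla luciferase reporter. Cells were plated at 2 × 10⁴ per well, at least in triplicate, and cultured 24 h. They were then exposed to compound for 72 h, lysed in Renilla lysis reagent, and luciferase activity was read. The top test concentration was set from prior WST-1 viability at about 80% relative activity.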

In data set [1] the target is T1, Peroxisome proliferator-activated receptor delta (Homo sapiens, UniProt Q03181).
T1 sequence (Q03181 whole entry): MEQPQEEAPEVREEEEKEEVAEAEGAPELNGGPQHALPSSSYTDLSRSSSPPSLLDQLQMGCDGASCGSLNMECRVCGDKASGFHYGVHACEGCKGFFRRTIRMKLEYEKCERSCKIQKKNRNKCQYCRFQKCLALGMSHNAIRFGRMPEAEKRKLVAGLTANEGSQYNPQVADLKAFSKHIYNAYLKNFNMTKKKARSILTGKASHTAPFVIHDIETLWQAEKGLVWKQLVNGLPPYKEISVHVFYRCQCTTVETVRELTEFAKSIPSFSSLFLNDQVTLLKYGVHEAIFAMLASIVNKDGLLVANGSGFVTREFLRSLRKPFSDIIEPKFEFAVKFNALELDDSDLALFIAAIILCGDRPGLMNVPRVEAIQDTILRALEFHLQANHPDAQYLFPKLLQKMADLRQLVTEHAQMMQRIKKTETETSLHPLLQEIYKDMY
Put plainly: Antagonist activity at human PPARdelta assessed as effect on TIPP-703-induced activity. In outline: (§1)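 Antagonism was measured against stimulation by the hPPAR-pan agonist, with test compound co-applied and the result expressed as % inhibition.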

A short description of data set [2]: Selectivity index, ratio of CC50 for […] OR6 cells to ED50 for HCV. The method, boiled down: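 SI was calculated as CC₅₀ (WST-1 viability of OR6 cells, 72 h) divided by EC₅₀ (HCV replicon Renilla luciferase inhibition, 72 h).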
Data set [3] can be described thus: Cytotoxicity against […] OR6 cells after 72 hrs by WST1 assay. Type of data set: cell-based. The method, boiled down:
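OR6 cells were seeded at 1 × 10³ per well in triplicate and treated at three or four concentrations for 72 h. Viability was read by WST-1 proliferation assay, and CC₅₀ was determined.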
(Tetrazolium dyes change colour on reduction, which living cells bring about.)

Data set [4] addresses T2, Peroxisome proliferator-activated receptor alpha (Homo sapiens) (UniProt Q07869).
T2 sequence (whole entry): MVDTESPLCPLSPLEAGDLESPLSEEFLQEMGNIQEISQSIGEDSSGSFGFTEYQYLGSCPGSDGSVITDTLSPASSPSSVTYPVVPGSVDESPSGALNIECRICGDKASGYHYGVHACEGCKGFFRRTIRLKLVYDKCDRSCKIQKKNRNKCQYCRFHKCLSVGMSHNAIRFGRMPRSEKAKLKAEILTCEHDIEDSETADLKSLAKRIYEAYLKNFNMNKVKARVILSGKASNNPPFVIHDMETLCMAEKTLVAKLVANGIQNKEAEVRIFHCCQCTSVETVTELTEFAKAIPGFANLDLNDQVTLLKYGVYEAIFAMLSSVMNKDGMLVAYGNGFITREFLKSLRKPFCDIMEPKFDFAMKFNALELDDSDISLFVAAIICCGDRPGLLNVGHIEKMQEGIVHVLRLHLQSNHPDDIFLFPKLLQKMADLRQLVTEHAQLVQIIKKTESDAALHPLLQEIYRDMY
Nature of the data set: Antagonist activity at human PPARalpha assessed as effect on TIPP-703-induced activity at 10 uM. The method, boiled down:
as §1

The species entered for a further data set is Homo sapiens. Nature of the data set: Selectivity ratio of human PPARdelta to human PPARalpha.
Data set [5] deals with T3, Peroxisome proliferator-activated receptor delta (Homo sapiens) (UniProt Q03181).
T3 sequence (whole entry): T1 sequence (Q03181 whole entry)
Put plainly: Antagonist activity at human PPARdelta assessed as effect on TIPP-703-induced activity at 10 uM. The method, boiled down:
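Antagonism measured as % inhibition of hPPARδ activity stimulated by a co-added hPPAR pan-agonist held at a fixed level of […].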

Activity calls are given as the source filed them. No cut-off for these calls is given here. Where only a bound is given, the exact number is not on record here.

Broadly, the IC50 is the midpoint of a concentration-inhibition curve. Regarding `CCCCOc1ccc(-c2ccc(C)c(C(=O)O)c2)cc1CNC(=O)c1ccc(C(F)(F)F)cc1`, in the data set with Hepatitis C virus (Hepacivirus hominis), the ED50 entry is “inactive”. In data set [1], the IC50 result is on record as “Not Active”.

For the molecule `CCCCOc1ccc(-c2ccc(C(=O)O)nc2)cc1CNC(=O)c1ccc(C(F)(F)F)cc1`, the ED50 entry with Hepatitis C virus (Hepacivirus hominis) was “inactive”. Besides, the IC50 result in data set [1] is given as “Not Active”.

For orientation: CC50 means the concentration giving 50% cytotoxicity. A word on the inhibition: it is the change of the read-out against control, counted positive when it falls. Take `CCCCOc1ccc(-c2ccc(C(=O)O)cc2Cl)cc1CNC(=O)c1ccc(C(F)(F)F)cc1`: the “Selectivity Index” value in data set [2] came to 1.8. In data set [3], this molecule returned a CC50 at 72 h of 3.2 µM. Further, in the data set with Hepatitis C virus, the EC50 worked out at 1.8 µM. Further, the inhibition in data set [4] is 30.7%. The IC50 in data set [1] (read-out: IC50) amounted to 0.013 µM.

For the molecule `CCCCOc1ccc(-c2ccc(C(=O)O)cc2F)cc1CNC(=O)c1ccc(C(F)(F)F)cc1`, the “Selectivity Index” value in data set [2] was determined as 2.1. Also, the CC50 at 72 h in data set [3] was determined as 8.1 µM. Moreover, in the data set with Hepatitis C virus, the EC50 came out at 3.9 µM. The inhibition in data set [4] came to 25.4%. In data set [1] (read-out: IC50), the IC50 was 0.1 µM.

Regarding `CCCCOc1ccc(-c2ccc(C(=O)O)o2)cc1CNC(=O)c1ccc(C(F)(F)F)cc1`, the ED50 entry in the data set with Hepatitis C virus (Hepacivirus hominis) was “inactive”. Moreover, the IC50 entry in data set [1] was “Not Active”.

In the case of `CCCCCOc1ccc(-c2ccc(C(=O)O)cc2C)cc1CNC(=O)c1ccc(C(F)(F)F)cc1F`, in data set [2], the “Selectivity Index” value is listed as 5. The molecule further returned a CC50 at 72 h in data set [3] of 2.7 µM. The EC50 in the data set on Hepatitis C virus stood at 0.53 µM. For the same molecule, the inhibition in data set [4] was found to be 23.3%. Further, the IC50 in data set [1] (read-out: IC50) worked out at 0.092 µM.

For `CCCOc1ccc(-c2ccc(C(=O)O)cc2C)cc1CNC(=O)c1ccc(C(F)(F)F)cc1F`, the “Selectivity Index” value in data set [2] is recorded as 11. This molecule had a CC50 at 72 h in data set [3] of 2.2 µM. Also, in the data set with Hepatitis C virus, the EC50 stood at 0.22 µM. Further, the inhibition in data set [4] stood at 49.5%. Besides, in data set [1] (read-out: IC50), the 50% inhibitory concentration (IC50) worked out at 0.029 µM.

Take `CCCCOc1ccc(-c2ccc(C(=O)O)cn2)cc1CNC(=O)c1ccc(C(F)(F)F)cc1`: the ED50 result with Hepatitis C virus (Hepacivirus hominis) is “inactive”. Besides, in data set [1], the IC50 result is reported as “Not Active”.

Consider `O=C(Nc1ccncc1)c1cc([N+](=O)[O-])ccc1Cl`, for which the “Selectivity Index” value in data set [2] was 0.55. Also, the CC50 at 72 h in data set [3] came to 2.7 µM. Also, in the data set with Hepatitis C virus, the EC50 is 4.9 µM. Further, the inhibition in data set [4] was 31.8%. Moreover, in data set [1] (read-out: IC50), the IC50 is greater than 10 µM.

In the case of `COC(=O)c1sccc1S(=O)(=O)Nc1ccc(Nc2ccccc2)cc1OC`, in the data set with Hepatitis C virus (Hepacivirus hominis), the outcome was inactive.

With `CCCCOc1ccc(-c2ccc(C(=O)O)cc2C)cc1CNC(=O)c1ccc(C(F)(F)F)cc1`, the Selectivity Index in data set [2] was determined as 11. Moreover, in data set [3], the CC50 at 72 h was 2.5 µM. Besides, the inhibition result in the data set with Hepatitis C virus (Hepacivirus hominis) was “Dose-dependent effect”; in data set [4] it was 12.6%. Besides, in the data set on Hepatitis C virus, the EC50 stood at 0.22 µM. The Selectivity ratio in the data set listed under Homo sapiens stood at 1000. Besides, the IC50 in data set [1] (read-out: IC50) is 0.019 µM.

For `CCCCOc1ccc(-c2cc(C(=O)O)ccc2C)cc1CNC(=O)c1ccc(C(F)(F)F)cc1`, the ED50 result in the data set on Hepatitis C virus (Hepacivirus hominis) was “inactive”. The IC50 result in data set [1] is “Not Active”.

Take `NC(=O)c1ncn([C@@H]2O[C@H](CO)[C@@H](O)[C@H]2O)n1` [RIBAVIRIN]: the “Selectivity Index” value in data set [2] is 18. This molecule had a CC50 at 72 h in data set [3] of 100 µM. Also, the EC50 in the data set with Hepatitis C virus is 5.6 µM. In data set [5], the inhibition entry was “inactive”.

In the case of `CCOc1ccc(-c2ccc(C(=O)O)cc2C)cc1CNC(=O)c1ccc(C(F)(F)F)cc1F`, in data set [2], the “Selectivity Index” value is 10. In data set [3], this molecule displayed a 50% cytotoxic concentration (CC50) at 72 h of 3.9 µM. Also, the EC50 in the data set with Hepatitis C virus turned out to be 0.39 µM. In addition, the inhibition in data set [4] turned out to be 49.5%. Moreover, the IC50 in data set [1] (read-out: IC50) was 0.028 µM.
